# In PMC5624809 (Journal of the American Chemical Society, 2017):
# Read-outs that look alike come from different tables or passages of the source. Marks after values point to notes of the source that are not given here.
# Experiments:
# [1] = molecular target: T1, antithrombin (AT) (Homo sapiens, UniProt P01008); test: AT-binding affinity analysis using isothermal titration calorimetry; settings: for Binding affinity (Kd) to AT / Kd: ITC; for Kd: read-out: Binding affinity (Kd) to AT
# [2] = system: FXa; test: in vitro inhibition of the activity of FXa; format: biochemical; settings: for IC50: read-out: Anti-FXa activity (IC50)
# [3] = system: FXa; test: anti-FXa effect in a rat model; format: in vivo
# Summary of the method: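 Anti-Xa activity measured at several time points after dosing, with a saline-treated group as control. Values are mean ± S.D. (n = 4). Each treated group was compared with control by two-tailed Student's t-test, with p < 0.05 flagged.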
# [4] = molecular target: T1, antithrombin (AT); settings: cited from earlier work
# [5] = system: FXa; settings: cited from earlier work
# [6] = molecular target: T1, antithrombin (AT); settings: read-out: Binding affinity (Kd) to AT; affinity coelectrophoresis; cited from earlier work
# T1 sequence (P01008 33-464): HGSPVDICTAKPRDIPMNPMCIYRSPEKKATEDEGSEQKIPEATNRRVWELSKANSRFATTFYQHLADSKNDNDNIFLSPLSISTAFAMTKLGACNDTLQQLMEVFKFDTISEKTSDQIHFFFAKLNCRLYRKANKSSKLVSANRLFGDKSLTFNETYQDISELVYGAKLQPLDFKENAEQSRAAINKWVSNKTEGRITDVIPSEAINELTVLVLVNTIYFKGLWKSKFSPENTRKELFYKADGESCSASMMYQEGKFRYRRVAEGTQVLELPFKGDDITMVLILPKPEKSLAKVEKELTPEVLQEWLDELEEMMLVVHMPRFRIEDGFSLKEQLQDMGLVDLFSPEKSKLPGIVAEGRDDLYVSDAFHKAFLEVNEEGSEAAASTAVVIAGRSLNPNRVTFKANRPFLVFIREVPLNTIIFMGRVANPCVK
compound,measurement,setting,value
"O=C(O)C1OC(OC2C(COS(=O)(=O)O)OC(OC3C(C(=O)O)OC(OC4C(COS(=O)(=O)O)OC(OC5C(C(=O)O)OC(Oc6ccc([N+](=O)[O-])cc6)C(O)C5O)C(NS(=O)(=O)O)C4OS(=O)(=O)O)C(OS(=O)(=O)O)C3O)C(NS(=O)(=O)O)C2O)C(O)C(O)C1OC1OC(COS(=O)(=O)O)C(O)C(O)C1NS(=O)(=O)O (stereo not drawn) [Comp 2, GlcNS6S-GlcA-GlcNS6S-IdoA2S-GlcNS3S6S-GlcA-pNP]",Binding affinity (Kd) to AT,[1],No binding
same,Anti-FXa activity (IC50),[2],No inhibition
"O=C(O)[C@H]1O[C@@H](O[C@H]2[C@H](OS(=O)(=O)O)[C@@H](NS(=O)(=O)O)[C@@H](O[C@H]3[C@H](O)[C@@H](OS(=O)(=O)O)[C@H](O[C@H]4[C@H](OS(=O)(=O)O)[C@@H](NS(=O)(=O)O)[C@@H](O[C@H]5[C@H](O)[C@@H](O)[C@H](Oc6ccc([N+](=O)[O-])cc6)O[C@@H]5C(=O)O)O[C@@H]4COS(=O)(=O)O)O[C@H]3C(=O)O)O[C@@H]2COS(=O)(=O)O)[C@H](O)[C@@H](O)[C@@H]1O[C@H]1O[C@H](COS(=O)(=O)O)[C@@H](O)[C@H](O)[C@H]1NS(=O)(=O)O [Comp 3, GlcNS6S-GlcA-GlcNS3S6S-IdoA2S-GlcNS3S6S-GlcA-pNP]",anti-FXa activity (in words),[2],strong anti-FXa activity
same,IC50,[2],11 nM
"O=C(O)[C@H]1O[C@@H](Oc2ccc([N+](=O)[O-])cc2)[C@H](O)[C@@H](O)[C@@H]1O[C@H]1O[C@H](COS(=O)(=O)O)[C@@H](O[C@@H]2O[C@@H](C(=O)O)[C@@H](O[C@H]3O[C@H](COS(=O)(=O)O)[C@@H](O[C@@H]4O[C@@H](C(=O)O)[C@@H](O[C@H]5O[C@H](COS(=O)(=O)O)[C@@H](O[C@@H]6O[C@H](C(=O)O)[C@@H](O[C@H]7O[C@H](COS(=O)(=O)O)[C@@H](O)[C@H](O)[C@H]7NS(=O)(=O)O)[C@H](O)[C@H]6O)[C@H](OS(=O)(=O)O)[C@H]5NS(=O)(=O)O)[C@H](O)[C@H]4OS(=O)(=O)O)[C@H](OS(=O)(=O)O)[C@H]3NS(=O)(=O)O)[C@H](O)[C@H]2OS(=O)(=O)O)[C@H](O)[C@H]1NS(=O)(=O)O [Comp 6, GlcNS6S-GlcA-GlcNS3S6S-IdoA2S-GlcNS3S6S-IdoA2S-GlcNS6S-GlcA-pNP]",AT binding (in words),[1],high AT-binding affinity
same,Kd,[1],5.6 ± 2.6 nM
same,anti-FXa activity (in words),[2],displaying anti-FXa activity
same,IC50,[2],10.9 nM
"CO[C@H]1O[C@H](COS(=O)(=O)O)[C@@H](O[C@@H]2O[C@@H](C(=O)O)[C@@H](O[C@H]3O[C@H](COS(=O)(=O)O)[C@@H](O[C@@H]4O[C@H](C(=O)O)[C@@H](O[C@H]5O[C@H](COS(=O)(=O)O)[C@@H](O)[C@H](O)[C@H]5NS(=O)(=O)O)[C@H](O)[C@H]4O)[C@H](OS(=O)(=O)O)[C@H]3NS(=O)(=O)O)[C@H](O)[C@H]2OS(=O)(=O)O)[C@H](O)[C@H]1NS(=O)(=O)O [Fondaparinux, GlcNS6S-GlcA-GlcNS3S6S-IdoA2S-GlcNS6S-OMe, reference compound]",IC50,[2],12.2 nM
same,persistence of anti-FXa effect in vivo,[3]; time after administration,persisted after 8 hours
"O=C(O)C1OC(OC2C(COS(=O)(=O)O)OC(OC3C(C(=O)O)OC(OC4C(COS(=O)(=O)O)OC(OC5C(C(=O)O)OC(Oc6ccc([N+](=O)[O-])cc6)C(O)C5O)C(NS(=O)(=O)O)C4O)C(OS(=O)(=O)O)C3O)C(NS(=O)(=O)O)C2OS(=O)(=O)O)C(O)C(O)C1OC1OC(COS(=O)(=O)O)C(O)C(O)C1NS(=O)(=O)O (stereo not drawn) [GlcA2S-containing 6-mer, GlcNS6S-GlcA-GlcNS3S6S-GlcA2S-GlcNS6S-GlcA-pNP]",Binding affinity (Kd) to AT,[4],No binding ^d
same,anti-FXa activity (in words),[5],did not display anti-FXa activity
"O=C(O)C1OC(OC2C(COS(=O)(=O)O)OC(OC3C(C(=O)O)OC(OC4C(COS(=O)(=O)O)OC(OC5C(C(=O)O)OC(Oc6ccc([N+](=O)[O-])cc6)C(O)C5O)C(NS(=O)(=O)O)C4O)C(O)C3O)C(NS(=O)(=O)O)C2OS(=O)(=O)O)C(O)C(O)C1OC1OC(COS(=O)(=O)O)C(O)C(O)C1NS(=O)(=O)O (stereo not drawn) [IdoA-containing 6-mer, GlcNS6S-GlcA-GlcNS3S6S-IdoA-GlcNS6S-GlcA-pNP]",Kd,[4]; read-out: Binding affinity (Kd) to AT,32.6 ± 5.3 nM
same,anti-FXa activity (in words),[5],exhibited anti-FXa activity
same,IC50,[5]; read-out: Anti-FXa activity (IC50),29.2 nM
GlcNAc6S-GlcA-GlcNS3S6S-IdoA2S-GlcNS6S-IdoA2S-GlcNS6S-GlcA-pNP [Comp 11*],IC50,[2],9.4 nM
same,Kd,[6],8 ± 3 nM
GlcNS6S-GlcA-GlcNS3S6S-IdoA2S-GlcNS6S-GlcA-pNP [Comp 8*],anti-FXa activity (in words),[2],displayed anti-FXa activity
same,IC50,[2],9.1 nM
same,Kd,[6],7 ± 2 nM
GlcNS6S-GlcA-GlcNS6S-IdoA2S-GlcNS3S6S-IdoA2S-GlcNS6S-GlcA-pNP [Comp 5],AT binding (in words),[1],binds to AT tightly
same,Kd,[1],5.1 ± 1.4 nM
same,anti-FXa activity (in words),[2],strong anti-FXa activity
same,IC50,[2],7.7 nM
same,anti-FXa potency in vivo,[3]; within 30 min after the drug was administered,comparable anti-FXa potency to that of fondaparinux and compound 11*
GlcNS-GlcA-GlcNS-IdoA2S-GlcNS3S-IdoA2S-GlcNS-GlcA-pNP [Comp 4],Binding affinity (Kd) to AT,[1],No binding ^c
same,Anti-FXa activity (IC50),[2],No inhibition
